Experimental findings from ChEMBL document CHEMBL3091335, “Design and synthesis of potent and selective P2X₃ receptor antagonists derived from PPADS as potential pain modulators” (Eur J Med Chem, 2013) are described below.

In assay [1] the target is T1, P2X purinoceptor 7 (Homo sapiens, UniProt Q99572).
T1 sequence (Q99572 whole entry): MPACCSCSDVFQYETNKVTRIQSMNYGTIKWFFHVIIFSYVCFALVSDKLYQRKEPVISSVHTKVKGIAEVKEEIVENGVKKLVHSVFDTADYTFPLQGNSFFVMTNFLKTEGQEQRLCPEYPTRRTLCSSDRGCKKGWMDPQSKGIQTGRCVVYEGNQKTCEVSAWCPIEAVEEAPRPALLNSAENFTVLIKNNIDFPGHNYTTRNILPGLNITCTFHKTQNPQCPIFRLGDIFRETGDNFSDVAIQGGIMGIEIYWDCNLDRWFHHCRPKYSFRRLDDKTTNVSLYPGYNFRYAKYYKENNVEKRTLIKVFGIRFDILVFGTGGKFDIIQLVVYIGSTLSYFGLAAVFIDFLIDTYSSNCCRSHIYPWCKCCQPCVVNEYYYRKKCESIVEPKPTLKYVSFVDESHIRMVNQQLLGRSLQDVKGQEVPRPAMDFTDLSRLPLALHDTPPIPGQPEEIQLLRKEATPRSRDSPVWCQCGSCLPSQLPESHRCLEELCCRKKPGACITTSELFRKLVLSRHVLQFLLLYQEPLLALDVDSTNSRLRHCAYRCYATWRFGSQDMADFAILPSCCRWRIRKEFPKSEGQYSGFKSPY
Nature of the assay: Antagonist activity at recombinant human P2X7 receptor assessed as inhibition of BzATP-mediated Yo-Pro uptake measured for 1 hr by FLIPR assay.

Assay [2] concerns the target T1, P2X purinoceptor 7. The assay can be described thus: Antagonist activity at human P2X7 receptor expressed in HEK293 cells assessed as inhibition of BzATP-induced accumulation of ethidium+ after 120 mins by fluorescence assay. The class given is cell-based.
A short description of assay [3]: Antinociceptive activity in rat spinal dorsal horn assessed as inhibition of electrically-stimulated long term potentiation at 20 uM by Di-4-ANEPPS dye-based assay relative to control. The class given is functional. The note with it: Dorsal horn of spinal cord. Summed up: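 Ex vivo rat spinal cord slices (0.5 mm) loaded with voltage-sensitive dye Di-4-ANEPPS; optical signal in dorsal horn monitored before and after LTP induction by 2 Hz electrical stimulation (0.5 msec pulse) for 2 min. Expressed as % inhibition of LTP with compound treatment; means ± SD of 4 samples; pregabalin positive control.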

The target in assay [4] is T2, P2X2/P2X3 receptor (Rattus norvegicus) (UniProt P49653+P49654). Nature of the assay: Antagonist activity at recombinant rat P2X2/3 receptor expressed in Xenopus oocytes assessed as inhibition of ATP-induced ion current at 100 nM preincubated for 15 mins followed by ATP addition by two-electrode voltage clamp assay relative to control. The class given is cell-based. Background: Two-electrode voltage clamp is typically applied to oocytes expressing channels or transporters.

In assay [5] the target is T2, P2X2/P2X3 receptor (Rattus norvegicus). The assay can be described thus: Antagonist activity at recombinant rat P2X2/3 receptor expressed in Xenopus oocytes assessed as inhibition of ATP-induced ion current at 1 uM preincubated for 15 mins followed by ATP addition by two-electrode voltage clamp assay relative to control. It counts as cell-based.
Assay [6] deals with T3, P2X purinoceptor 3 (Homo sapiens) (UniProt P56373).
T3 sequence (whole entry): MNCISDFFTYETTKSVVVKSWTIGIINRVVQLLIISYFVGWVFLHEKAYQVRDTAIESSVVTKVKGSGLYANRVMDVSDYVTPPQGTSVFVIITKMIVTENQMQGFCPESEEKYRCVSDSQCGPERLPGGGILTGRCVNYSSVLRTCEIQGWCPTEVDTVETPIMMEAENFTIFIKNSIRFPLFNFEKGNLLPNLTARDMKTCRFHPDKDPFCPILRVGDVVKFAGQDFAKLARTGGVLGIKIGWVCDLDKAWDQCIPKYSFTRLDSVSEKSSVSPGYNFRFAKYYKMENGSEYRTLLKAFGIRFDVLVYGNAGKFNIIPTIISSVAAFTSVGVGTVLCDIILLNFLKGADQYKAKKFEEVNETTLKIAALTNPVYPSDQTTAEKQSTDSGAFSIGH
Nature of the assay: Antagonist activity at recombinant human P2X3 receptor expressed in Xenopus oocytes assessed as inhibition of ATP-induced ion current at 100 nM preincubated for 15 mins followed by ATP addition by two-electrode voltage clamp assay relative to control. It counts as cell-based.

In assay [7] the target is T3, P2X purinoceptor 3 (Homo sapiens). Nature of the assay: Antagonist activity at recombinant human P2X3 receptor expressed in Xenopus oocytes assessed as inhibition of ATP-induced ion current at 1 uM preincubated for 15 mins followed by ATP addition by two-electrode voltage clamp assay relative to control. It counts as cell-based.
Assay [8] addresses T4, P2X purinoceptor 7 (Homo sapiens) (UniProt Q99572).
T4 sequence (whole entry): T1 sequence (Q99572 whole entry)
The assay can be described thus: Antagonist activity at human P2X7 receptor expressed in HEK293 cells assessed as inhibition of BzATP-induced accumulation of ethidium+ at 10 uM after 120 mins by fluorescence assay relative to control. It counts as cell-based. The method in brief: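 HEK293 cells expressing hP2X7 were grown in DMEM with 10% FBS at 37 °C under 5% CO2, harvested with trypsin/EDTA and resuspended at 2.5 × 10⁶ cells/mL in KCl/glucose/EDTA/HEPES buffer (pH 7.4) with ethidium bromide. Cells were plated at 2 × 10⁵ cells/well with BzATP and incubated at 37 °C for 120 min. Fluorescence was read at ex 530/em 590 nm; mean ± SEM, n≥3.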

For the next assay, the target named is T5, P2X purinoceptor 3 (Homo sapiens, UniProt P56373).
T5 sequence (P56373 whole entry): T3 sequence (whole entry)
The assay can be described thus: Antagonist activity at recombinant human P2X3 receptor expressed in Xenopus oocytes assessed as inhibition of ATP-induced ion current preincubated for 20 mins followed by ATP addition by two-electrode voltage clamp assay. It counts as cell-based. The method in brief: (§1)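 Defolliculated Xenopus oocytes were injected with mP2X1 or hP2X3 cRNA (40 nL), held 24 h at 18 °C in Barth's solution, then stored at 4 °C for up to 12 days. Two-electrode voltage clamp was run at Vh −70 mV in HEPES/BaCl2 buffer at pH 7.5. ATP was superfused for 60–120 s with 20 min washout. Currents were normalized to the ATP response, giving % inhibition or IC50 from inhibition curves; mean ± SEM, n≥3.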

The target in assay [9] is T6, P2X purinoceptor 1 (Mus musculus) (UniProt P51576).
T6 sequence (whole entry): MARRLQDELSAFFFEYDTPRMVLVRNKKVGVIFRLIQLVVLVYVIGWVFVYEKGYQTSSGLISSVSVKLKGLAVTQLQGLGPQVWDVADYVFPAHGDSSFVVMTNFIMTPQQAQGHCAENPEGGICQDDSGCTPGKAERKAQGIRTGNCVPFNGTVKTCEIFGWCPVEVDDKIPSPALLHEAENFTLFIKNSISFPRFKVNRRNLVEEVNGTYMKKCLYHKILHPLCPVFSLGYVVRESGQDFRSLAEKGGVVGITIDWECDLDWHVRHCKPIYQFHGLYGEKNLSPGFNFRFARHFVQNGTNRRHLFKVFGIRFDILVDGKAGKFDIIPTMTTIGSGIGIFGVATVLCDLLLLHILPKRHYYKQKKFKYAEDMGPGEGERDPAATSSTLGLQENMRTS
Nature of the assay: Antagonist activity at recombinant mouse P2X1 receptor expressed in Xenopus oocytes assessed as inhibition of ATP-induced ion current at 10 uM preincubated for 20 mins followed by ATP addition by two-electrode voltage clamp assay relative to control. The class given is cell-based. Summed up:
as §1

Assay [10] concerns the target T7, P2X purinoceptor 1 (Mus musculus, UniProt P51576).
T7 sequence (P51576 whole entry): T6 sequence (whole entry)
The assay can be described thus: Antagonist activity at mouse P2X1 receptor.

Assay [11] deals with T8, P2X purinoceptor 1 (Rattus norvegicus, UniProt P47824).
T8 sequence (P47824 whole entry): T6 sequence (whole entry) with G60D, M108V, A113T, H180R, L223Q, S231N, E260K, R314H, R381H, A384V
The assay can be described thus: Antagonist activity at recombinant rat P2X1 receptor expressed in Xenopus oocytes assessed as ion flux stimulation. The class given is cell-based.

In assay [12] the target is T7, P2X purinoceptor 1. The assay can be described thus: Antagonist activity at recombinant mouse P2X1 receptor expressed in Xenopus oocytes assessed as inhibition of ATP-induced ion current preincubated for 20 mins followed by ATP addition by two-electrode voltage clamp assay. It counts as cell-based. Summed up: as §1

Residue numbers refer to the chain shown, from its start.

A word on the IC50: it is the midpoint of a concentration-inhibition curve. In general, inhibition refers to the drop in the measured response relative to a control, in per cent.

`CN([C@@H](Cc1ccc(OS(=O)(=O)c2cccc3cnccc23)cc1)C(=O)N1CCN(c2ccccc2)CC1)S(=O)(=O)c1cccc2cnccc12`: the IC50 on P2X purinoceptor 7 [1] is 210 nM; at P2X purinoceptor 7 [2], 158 nM.
`Cc1nc(Cc2cccc(Oc3ccccc3)c2)c(/C=C/C(=O)O)c(C=O)c1O`: the inhibition at 20 µM in [3] was 65%. Moreover, the inhibition in assay [4] is 49.2%; in [5], 70.8%; in assay [6], 59.7%; in [7], 77.4%; in assay [8] it was 15.1%; in assay [9], 18.3%. Besides, the IC50 on P2X purinoceptor 3 amounted to 60 nM.
Take `Cc1nc(/N=N/c2ccc(S(=O)(=O)O)cc2S(=O)(=O)O)c(COP(=O)(O)O)c(C=O)c1O`: at P2X purinoceptor 1 [10], it took 99 nM to reach half-maximal inhibition (IC50).
`Cc1nc(/N=N/c2ccc(C(=O)O)cc2)c(COP(=O)(O)O)c(C=O)c1O`: the concentration for half-maximal inhibition (IC50) worked out at 43 nM at P2X purinoceptor 1 [11] and 30 nM on P2X purinoceptor 1 [12].
